Calls of active or inactive are those of the source.
How the values were obtained:
[1] = system: Pseudomonas aeruginosa; assay: Antibiofilm activity against Pseudomonas aeruginosa clinical isolate 24 assessed as inhibition of biofilm formation at sub-inhibitory concentration incubated for 24 hrs by crystal violet staining based microtiter plate method; format: functional, organism-based
Procedure, shortened: (§1)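 Washed overnight cultures in BM2 medium at 1 × 10^6 CFU/mL with 2-fold serial peptide dilutions in a U-bottom 96-well plate. Incubated 24 h at 37 °C without agitation. Unattached cells washed off, then 0.1% crystal violet stain read at 590 nm. No-bacteria blanks. Biomass expressed as % of untreated biofilm. At least three biological repeats.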

[2] = system: Pseudomonas aeruginosa; assay: Antibiofilm activity against Pseudomonas aeruginosa clinical isolate 25 assessed as inhibition of biofilm formation at sub-inhibitory concentration incubated for 24 hrs by crystal violet staining based microtiter plate method; format: functional, organism-based; procedure, shortened: as §1
[3] = system: Pseudomonas aeruginosa; assay: Antibiofilm activity against Pseudomonas aeruginosa clinical isolate 46 assessed as inhibition of biofilm formation at sub-inhibitory concentration incubated for 24 hrs by crystal violet staining based microtiter plate method; format: functional, organism-based; procedure, shortened: as §1
[4] = system: Pseudomonas aeruginosa; assay: Antibiofilm activity against Pseudomonas aeruginosa clinical isolate 53 assessed as inhibition of biofilm formation at sub-inhibitory concentration incubated for 24 hrs by crystal violet staining based microtiter plate method; format: functional, organism-based; procedure, shortened: as §1
[5] = system: Pseudomonas aeruginosa; assay: Antibiofilm activity against Pseudomonas aeruginosa clinical isolate 71 assessed as inhibition of biofilm formation at sub-inhibitory concentration incubated for 24 hrs by crystal violet staining based microtiter plate method; format: functional, organism-based; procedure, shortened: as §1
[6] = system: Pseudomonas aeruginosa; assay: Antibiofilm activity against Pseudomonas aeruginosa clinical isolate 72 assessed as inhibition of biofilm formation at sub-inhibitory concentration incubated for 24 hrs by crystal violet staining based microtiter plate method; format: functional, organism-based; procedure, shortened: as §1
[7] = system: Pseudomonas aeruginosa; assay: Antibiofilm activity against Pseudomonas aeruginosa clinical isolate 99 assessed as inhibition of biofilm formation at sub-inhibitory concentration incubated for 24 hrs by crystal violet staining based microtiter plate method; format: functional, organism-based; procedure, shortened: as §1
[8] = system: Pseudomonas aeruginosa; assay: Antibiofilm activity against Pseudomonas aeruginosa clinical isolate 629 assessed as inhibition of biofilm formation at sub-inhibitory concentration incubated for 24 hrs by crystal violet staining based microtiter plate method; format: functional, organism-based; procedure, shortened: as §1
[9] = system: Pseudomonas aeruginosa; assay: Induction of biofilm degradation of Pseudomonas aeruginosa clinical isolate 24 incubated for 1 hr by crystal violet staining analysis relative to control; format: functional; settings: dose 50.0 µM
Procedure, shortened: (§2)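 Bacteria at 1 × 10^6 CFU/mL in BM2 grown static at 37 °C for 24 h to form biofilm. Wells rinsed of unattached cells, then exposed for 1 h to serial peptide dilutions (1.56–50 μM). Washed, stained with 0.1% crystal violet, A590 read. Biomass given as % of untreated biofilm; no-bacteria wells as blanks. At least three biological repeats.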

[10] = system: Pseudomonas aeruginosa; assay: Induction of biofilm degradation of Pseudomonas aeruginosa clinical isolate 25 at 50 uM incubated for 1 hr by crystal violet staining analysis relative to control; format: functional; procedure, shortened: as §2
[11] = system: Pseudomonas aeruginosa; assay: Induction of biofilm degradation of Pseudomonas aeruginosa clinical isolate 29 at 50 uM incubated for 1 hr by crystal violet staining analysis relative to control; format: functional; procedure, shortened: as §2
[12] = system: Pseudomonas aeruginosa; assay: Induction of biofilm degradation of Pseudomonas aeruginosa clinical isolate 40 at 50 uM incubated for 1 hr by crystal violet staining analysis relative to control; format: functional; procedure, shortened: as §2
[13] = system: Pseudomonas aeruginosa; assay: Induction of biofilm degradation of Pseudomonas aeruginosa clinical isolate 46 at 50 uM incubated for 1 hr by crystal violet staining analysis relative to control; format: functional; procedure, shortened: as §2
[14] = system: Pseudomonas aeruginosa; assay: Induction of biofilm degradation of Pseudomonas aeruginosa clinical isolate 52 at 50 uM incubated for 1 hr by crystal violet staining analysis relative to control; format: functional; procedure, shortened: as §2
[15] = system: Pseudomonas aeruginosa; assay: Induction of biofilm degradation of Pseudomonas aeruginosa clinical isolate 53 at 50 uM incubated for 1 hr by crystal violet staining analysis relative to control; format: functional; procedure, shortened: as §2
[16] = system: Pseudomonas aeruginosa; assay: Induction of biofilm degradation of Pseudomonas aeruginosa clinical isolate 71 at 50 uM incubated for 1 hr by crystal violet staining analysis relative to control; format: functional; procedure, shortened: as §2
[17] = system: Pseudomonas aeruginosa; assay: Induction of biofilm degradation of Pseudomonas aeruginosa clinical isolate 72 at 50 uM incubated for 1 hr by crystal violet staining analysis relative to control; format: functional; procedure, shortened: as §2
[18] = system: Pseudomonas aeruginosa; assay: Induction of biofilm degradation of Pseudomonas aeruginosa clinical isolate 82 at 50 uM incubated for 1 hr by crystal violet staining analysis relative to control; format: functional; procedure, shortened: as §2
[19] = system: Pseudomonas aeruginosa; assay: Induction of biofilm degradation of Pseudomonas aeruginosa clinical isolate 99 at 50 uM incubated for 1 hr by crystal violet staining analysis relative to control; format: functional; procedure, shortened: as §2
[20] = system: Pseudomonas aeruginosa; assay: Induction of biofilm degradation of Pseudomonas aeruginosa clinical isolate 172 at 50 uM incubated for 1 hr by crystal violet staining analysis relative to control; format: functional; procedure, shortened: as §2
[21] = system: Pseudomonas aeruginosa; assay: Induction of biofilm degradation of Pseudomonas aeruginosa clinical isolate 238 at 50 uM incubated for 1 hr by crystal violet staining analysis relative to control; format: functional; procedure, shortened: as §2
[22] = system: Pseudomonas aeruginosa; assay: Induction of biofilm degradation of Pseudomonas aeruginosa clinical isolate 251 at 50 uM incubated for 1 hr by crystal violet staining analysis; format: functional; procedure, shortened: as §2
[23] = system: Pseudomonas aeruginosa; assay: Induction of biofilm degradation of Pseudomonas aeruginosa clinical isolate 629 at 50 uM incubated for 1 hr by crystal violet staining analysis relative to control; format: functional; procedure, shortened: as §2
[24] = system: Pseudomonas aeruginosa; assay: Induction of biofilm degradation of Pseudomonas aeruginosa clinical isolate 995 at 50 uM incubated for 1 hr by crystal violet staining analysis relative to control; format: functional; procedure, shortened: as §2
[25] = system: Pseudomonas aeruginosa; assay: Induction of biofilm degradation of Pseudomonas aeruginosa PAO1 at 50 uM incubated for 1 hr by crystal violet staining analysis relative to control; format: functional; procedure, shortened: as §2
[26] = system: Pseudomonas aeruginosa; assay: Induction of biofilm degradation of Pseudomonas aeruginosa clinical isolate 59 at 50 uM incubated for 1 hr by crystal violet staining analysis relative to control; format: functional
Procedure, shortened: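 Inoculum of 1 × 10^6 CFU/mL was grown 24 h at 37 °C without agitation to form biofilm. Wells were rinsed of unattached bacteria and exposed for 1 h to serial peptide dilutions (1.56–50 μM). They were then washed, stained with 0.1% crystal violet, and read at 590 nm with no-bacteria blanks. Biomass is given as % of untreated biofilm.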

[27] = system: Pseudomonas aeruginosa; assay: Induction of biofilm degradation of Pseudomonas aeruginosa clinical isolate 24 at sub MIC concentration incubated for 1 hr by crystal violet staining analysis; format: functional; procedure, shortened: as §2
[28] = system: Pseudomonas aeruginosa; assay: Induction of biofilm degradation of Pseudomonas aeruginosa clinical isolate 40 at sub MIC concentration incubated for 1 hr by crystal violet staining analysis; format: functional; procedure, shortened: as §2
[29] = system: Pseudomonas aeruginosa; assay: Induction of biofilm degradation of Pseudomonas aeruginosa clinical isolate 53 at sub MIC concentration incubated for 1 hr by crystal violet staining analysis; format: functional; procedure, shortened: as §2
[30] = system: Pseudomonas aeruginosa; assay: Induction of biofilm degradation of Pseudomonas aeruginosa clinical isolate 59 at <12.5 uM incubated for 1 hr by crystal violet staining analysis; format: functional; procedure, shortened: as §2
[31] = system: Pseudomonas aeruginosa; assay: Antibiofilm activity against Pseudomonas aeruginosa clinical isolate 24 in basal medium 2 at 12.5 to 100 uM incubated for 24 hrs by resazurin staining based microtiter plate method; format: functional, organism-based; settings: dose 12.5-100 µM
[32] = system: Pseudomonas aeruginosa; assay: Antibiofilm activity against Pseudomonas aeruginosa clinical isolate 46 in basal medium 2 at 12.5 to 100 uM incubated for 24 hrs by resazurin staining based microtiter plate method; format: functional, organism-based; settings: dose 12.5-100 µM
[33] = system: Pseudomonas aeruginosa; assay: Antibiofilm activity against Pseudomonas aeruginosa clinical isolate 82 in basal medium 2 at 12.5 to 100 uM incubated for 24 hrs by resazurin staining based microtiter plate method; format: functional, organism-based; settings: dose 12.5-100 µM
[34] = system: Pseudomonas aeruginosa; assay: Antibiofilm activity against Pseudomonas aeruginosa PAO1 in basal medium 2 at 12.5 to 100 uM incubated for 24 hrs by resazurin staining based microtiter plate method; format: functional, organism-based; settings: dose 12.5-100 µM
[35] = system: Pseudomonas aeruginosa; assay: Inhibition of biofilm formation of Pseudomonas aeruginosa clinical isolate 24 derived from cystic fibrosis patient sputum at 0.78 to 25 uM by crystal violet based staining analysis; format: functional, organism-based; settings: dose 0.78-25 µM
Procedure, shortened: (§3)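 CF patient sputum diluted 10-fold with BM2, bacteria added with serial peptide dilutions starting from the highest MIC per isolate. Inoculum suspension 1 × 10^6 CFU/mL. Incubated 24 h at 37 °C without agitation. Unattached cells washed away, then 0.1% crystal violet staining and A590. Biomass given as % of untreated, with no-bacteria blanks.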

[36] = system: Pseudomonas aeruginosa; assay: Inhibition of biofilm formation of Pseudomonas aeruginosa clinical isolate 24 derived from cystic fibrosis patient sputum at 0.09 to 3.12 uM by crystal violet based staining analysis; format: functional, organism-based; settings: dose 0.09-3.12 µM; procedure, shortened: as §3
[37] = system: Pseudomonas aeruginosa; assay: Inhibition of biofilm formation of Pseudomonas aeruginosa clinical isolate 82 derived from cystic fibrosis patient sputum at 0.09 to 3.12 uM by crystal violet based staining analysis; format: functional, organism-based; settings: dose 0.09-3.12 µM; procedure, shortened: as §3
[38] = system: Pseudomonas aeruginosa; assay: Inhibition of biofilm formation of Pseudomonas aeruginosa PAO1 in patient derived CF-sputum at 0.09 to 3.12 uM by crystal violet based staining analysis; format: functional, organism-based; settings: dose 0.09-3.12 µM; procedure, shortened: as §3
[39] = system: Pseudomonas aeruginosa PAO1; assay: Induction of biofilm degradation of Pseudomonas aeruginosa PAO1 in cystic fibrosis patient sputum at 10 uM incubated for 48 hr by resazurin staining based confocal microscopy analysis

CC(C)C[C@H](NC(=O)[C@H](CC(C)C)NC(=O)[C@H](CC(C)C)NC(=O)[C@H](CC(C)C)NC(=O)[C@H](CCCCN)NC(=O)[C@H](CCCCN)NC(=O)[C@H](CCCCN)NC(=O)[C@H](CCCCN)NC(=O)[C@H](CCCCN)NC(=O)[C@H](CCCCN)NC(=O)[C@H](CC(C)C)NC(=O)[C@H](CC(C)C)NC(=O)[C@H](CC(C)C)NC(=O)[C@H](CC(C)C)NC(=O)[C@@H](N)CC(C)C)C(N)=O
40%: Activity [26]
active: inhibition [1] | inhibition [2] | inhibition [3] | inhibition [4] | inhibition [5] | inhibition [6] | inhibition [7] | inhibition [8] | Activity [27] | Activity [28] | Activity [29] | Activity [30] | Activity [31] | Activity [32] | Activity [33] | Activity [34] | inhibition [35] | inhibition [36] | inhibition [37] | inhibition [38] | Activity [39]
60%: Activity [9] | Activity [10] | Activity [11] | Activity [12] | Activity [13] | Activity [14] | Activity [15] | Activity [16] | Activity [17] | Activity [18] | Activity [19] | Activity [20] | Activity [21] | Activity [22] | Activity [23] | Activity [24] | Activity [25]
